Data reported in ChEMBL document CHEMBL1240415, “Design, synthesis and antimicrobial activities of some new quinoline derivatives carrying 1,2,3-triazole moiety” (2010).
Values after ≈ are worked out from the molar mass of the structure shown.

Legend:
Assay type in all cases: functional
[1] = tested on: Staphylococcus aureus; assay: Antibacterial activity against Staphylococcus aureus ATTC 25923 after 3 to 4 days by serial plate dilution method; conditions: for MIC: Staphylococcus aureus, ATTC 25923
Outline: (§1)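 Serial dilutions in Mueller-Hinton broth in tubes, pH adjusted to 5.0 with phosphate buffer. Inoculated with a standardized bacterial suspension and incubated 16–18 h at 37 °C. MIC is the lowest concentration with no visible growth, tested over 6.25–100 µg/mL. Zones come from an agar well diffusion assay: compounds in DMSO are added to wells in seeded agar, DMSO control, triplicate plates, 37 °C for 3–4 days, inhibition zone diameter in mm.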

[2] = tested on: Escherichia coli; assay: Antibacterial activity against Escherichia coli ATTC 25922 after 3 to 4 days by serial plate dilution method; conditions: for MIC: Escherichia coli, ATTC 25922; outline: as §1
[3] = tested on: Pseudomonas aeruginosa; assay: Antibacterial activity against Pseudomonas aeruginosa ATCC 27853 after 3 to 4 days by serial plate dilution method; conditions: for MIC: Pseudomonas aeruginosa, ATCC 27853; outline: as §1
[4] = tested on: Klebsiella pneumoniae; assay: Antibacterial activity against recultured Klebsiella pneumoniae after 3 to 4 days by serial plate dilution method; conditions: for MIC: Klebsiella pneumoniae; outline: as §1
[5] = tested on: Streptococcus pyogenes; assay: Antibacterial activity against Streptococcus pyogenes after 3 to 4 days by serial plate dilution method; conditions: for MIC: Streptococcus pyogenes; outline: as §1
[6] = tested on: Aspergillus flavus; assay: Antifungal activity against Aspergillus flavus NCIM 524 after 3 to 4 days by serial plate dilution method; conditions: for MIC: Aspergillus flavus, NCIM 524
Outline: (§2)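 Sabouraud agar made from peptone, glucose and agar in water, pH 5.7. Fungal spores suspended in normal saline and used to lawn the plates, which were dried 1 h at 37 °C. Wells punched and compounds added in DMSO, with a DMSO solvent control. Triplicate plates held at 37 °C for 3–4 days. Read-out is inhibition zone diameter.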

[7] = tested on: Aspergillus fumigatus; assay: Antifungal activity against Aspergillus fumigatus NCIM 902 after 3 to 4 days by serial plate dilution method; conditions: for MIC: Aspergillus fumigatus, NCIM 902; outline: as §2
[8] = tested on: Talaromyces marneffei; assay: Antifungal activity against recultured Penicillium marneffei after 3 to 4 days by serial plate dilution method; conditions: for MIC: Talaromyces marneffei; outline: as §2
[9] = tested on: Trichophyton mentagrophytes; assay: Antifungal activity against recultured Trichophyton mentagrophytes after 3 to 4 days by serial plate dilution method; conditions: for MIC: Trichophyton mentagrophytes; outline: as §2
[10] = tested on: Candida albicans; assay: Antifungal activity against Candida albicans after 3 to 4 days by serial plate dilution method; conditions: for MIC: Candida albicans; outline: as §2

SMILES | MIC [1] [µg/mL] | MIC [2] [µg/mL] | MIC [3] [µg/mL] | MIC [4] [µg/mL] | MIC [5] [µg/mL] | MIC [6] [µg/mL] | MIC [7] [µg/mL] | MIC [8] [µg/mL] | MIC [9] [µg/mL] | MIC [10] [µg/mL] | diameter of the inhibition zone (DIZ) [1] [mm] | diameter of the inhibition zone (DIZ) [2] [mm] | diameter of the inhibition zone (DIZ) [3] [mm] | diameter of the inhibition zone (DIZ) [4] [mm] | diameter of the inhibition zone (DIZ) [5] [mm] | diameter of the inhibition zone (DIZ) [6] [mm] | diameter of the inhibition zone (DIZ) [7] [mm] | diameter of the inhibition zone (DIZ) [8] [mm] | diameter of the inhibition zone (DIZ) [9] [mm] | diameter of the inhibition zone (DIZ) [10] [mm]
COc1ccc2nc(C)cc(-n3cc(CN4CCC(N5CCOCC5)CC4)nn3)c2c1 | 12.5 (≈ 29.6 µM) | 12.5 (≈ 29.6 µM) | 12.5 (≈ 29.6 µM) | 12.5 (≈ 29.6 µM) | 12.5 (≈ 29.6 µM) | 12.5 (≈ 29.6 µM) | 50 (≈ 118 µM) | 50 (≈ 118 µM) | 50 (≈ 118 µM) | 50 (≈ 118 µM) | 10 | 11 | 10 | 11 | 12 | 11 | <10 | <10 | <10 | <10
CCC(C)NCc1cn(-c2cc(C)nc3ccc(OC)cc23)nn1 (configuration not stated) | 12.5 (≈ 38.4 µM) | 6.25 (≈ 19.2 µM) | 12.5 (≈ 38.4 µM) | 12.5 (≈ 38.4 µM) | 12.5 (≈ 38.4 µM) | 12.5 (≈ 38.4 µM) | 25 (≈ 76.8 µM) | 12.5 (≈ 38.4 µM) | 25 (≈ 76.8 µM) | 12.5 (≈ 38.4 µM) | 10 | 14 | 10 | 11 | 12 | 11 | <10 | 10 | <10 | 11
O=C(O)c1cn(C2CC2)c2cc(N3CCNCC3)c(F)cc2c1=O [CIPROFLOXACIN] |  |  |  | 6.25 (≈ 18.9 µM) | 6.25 (≈ 18.9 µM) |  |  |  |  |  | 22 | 30 | 16 | 23 | 25 |  |  |  |  | 

Further compounds by falling MIC [6], results first:

MIC [1] [µg/mL] | MIC [2] [µg/mL] | MIC [3] [µg/mL] | MIC [4] [µg/mL] | MIC [5] [µg/mL] | MIC [6] [µg/mL] | MIC [7] [µg/mL] | MIC [8] [µg/mL] | MIC [9] [µg/mL] | MIC [10] [µg/mL] | SMILES | diameter of the inhibition zone (DIZ) [1] [mm] | diameter of the inhibition zone (DIZ) [2] [mm] | diameter of the inhibition zone (DIZ) [3] [mm] | diameter of the inhibition zone (DIZ) [4] [mm] | diameter of the inhibition zone (DIZ) [5] [mm] | diameter of the inhibition zone (DIZ) [6] [mm] | diameter of the inhibition zone (DIZ) [7] [mm] | diameter of the inhibition zone (DIZ) [8] [mm] | diameter of the inhibition zone (DIZ) [9] [mm] | diameter of the inhibition zone (DIZ) [10] [mm]
6.25 (≈ 15.1 µM) | 12.5 (≈ 30.2 µM) | 12.5 (≈ 30.2 µM) | 12.5 (≈ 30.2 µM) | 12.5 (≈ 30.2 µM) | 6.25 (≈ 15.1 µM) | 6.25 (≈ 15.1 µM) | 6.25 (≈ 15.1 µM) | 6.25 (≈ 15.1 µM) | 6.25 (≈ 15.1 µM) | COc1ccc2nc(C)cc(-n3cc(CN4CCN(c5ccccc5)CC4)nn3)c2c1 | 10 | 12 | 12 | 12 | 10 | 14 | 16 | 16 | 16 | 12
6.25 (≈ 16.4 µM) | 6.25 (≈ 16.4 µM) | 6.25 (≈ 16.4 µM) | 6.25 (≈ 16.4 µM) | 6.25 (≈ 16.4 µM) | 6.25 (≈ 16.4 µM) | 6.25 (≈ 16.4 µM) | 6.25 (≈ 16.4 µM) | 6.25 (≈ 16.4 µM) | 6.25 (≈ 16.4 µM) | COc1ccc2nc(C)cc(-n3cc(CN4CCN(C(C)C)CC4)nn3)c2c1 | 18 | 20 | 14 | 16 | 16 | 16 | 18 | 14 | 16 | 14
 |  |  |  |  | 3.12 | 6.25 | 6.25 | 3.12 | 6.25 | Cc1cc(C2CCCCC2)n(O)c(=O)c1.NCCO [CICLOPIROX OLAMINE] |  |  |  |  |  | 25 | 25 | 20 | 27 | 20
